Experimental data reported in ChEMBL document CHEMBL4028826, “Virtual screen to NMR (VS2NMR): Discovery of fragment hits for the CBP bromodomain” (Bioorg Med Chem Lett, 2017).

Legend:
CREB-binding protein [1] = molecular target: T1, CREB-binding protein (Homo sapiens, UniProt Q92793); test: Residual binding of human CBP expressed in Escherichia coli to histone H4 tetraacetylated peptide at 0.5 mM by Alphascreen assay relative to control
Target sequence in this assay (Q92793 2-2442 limits assumed): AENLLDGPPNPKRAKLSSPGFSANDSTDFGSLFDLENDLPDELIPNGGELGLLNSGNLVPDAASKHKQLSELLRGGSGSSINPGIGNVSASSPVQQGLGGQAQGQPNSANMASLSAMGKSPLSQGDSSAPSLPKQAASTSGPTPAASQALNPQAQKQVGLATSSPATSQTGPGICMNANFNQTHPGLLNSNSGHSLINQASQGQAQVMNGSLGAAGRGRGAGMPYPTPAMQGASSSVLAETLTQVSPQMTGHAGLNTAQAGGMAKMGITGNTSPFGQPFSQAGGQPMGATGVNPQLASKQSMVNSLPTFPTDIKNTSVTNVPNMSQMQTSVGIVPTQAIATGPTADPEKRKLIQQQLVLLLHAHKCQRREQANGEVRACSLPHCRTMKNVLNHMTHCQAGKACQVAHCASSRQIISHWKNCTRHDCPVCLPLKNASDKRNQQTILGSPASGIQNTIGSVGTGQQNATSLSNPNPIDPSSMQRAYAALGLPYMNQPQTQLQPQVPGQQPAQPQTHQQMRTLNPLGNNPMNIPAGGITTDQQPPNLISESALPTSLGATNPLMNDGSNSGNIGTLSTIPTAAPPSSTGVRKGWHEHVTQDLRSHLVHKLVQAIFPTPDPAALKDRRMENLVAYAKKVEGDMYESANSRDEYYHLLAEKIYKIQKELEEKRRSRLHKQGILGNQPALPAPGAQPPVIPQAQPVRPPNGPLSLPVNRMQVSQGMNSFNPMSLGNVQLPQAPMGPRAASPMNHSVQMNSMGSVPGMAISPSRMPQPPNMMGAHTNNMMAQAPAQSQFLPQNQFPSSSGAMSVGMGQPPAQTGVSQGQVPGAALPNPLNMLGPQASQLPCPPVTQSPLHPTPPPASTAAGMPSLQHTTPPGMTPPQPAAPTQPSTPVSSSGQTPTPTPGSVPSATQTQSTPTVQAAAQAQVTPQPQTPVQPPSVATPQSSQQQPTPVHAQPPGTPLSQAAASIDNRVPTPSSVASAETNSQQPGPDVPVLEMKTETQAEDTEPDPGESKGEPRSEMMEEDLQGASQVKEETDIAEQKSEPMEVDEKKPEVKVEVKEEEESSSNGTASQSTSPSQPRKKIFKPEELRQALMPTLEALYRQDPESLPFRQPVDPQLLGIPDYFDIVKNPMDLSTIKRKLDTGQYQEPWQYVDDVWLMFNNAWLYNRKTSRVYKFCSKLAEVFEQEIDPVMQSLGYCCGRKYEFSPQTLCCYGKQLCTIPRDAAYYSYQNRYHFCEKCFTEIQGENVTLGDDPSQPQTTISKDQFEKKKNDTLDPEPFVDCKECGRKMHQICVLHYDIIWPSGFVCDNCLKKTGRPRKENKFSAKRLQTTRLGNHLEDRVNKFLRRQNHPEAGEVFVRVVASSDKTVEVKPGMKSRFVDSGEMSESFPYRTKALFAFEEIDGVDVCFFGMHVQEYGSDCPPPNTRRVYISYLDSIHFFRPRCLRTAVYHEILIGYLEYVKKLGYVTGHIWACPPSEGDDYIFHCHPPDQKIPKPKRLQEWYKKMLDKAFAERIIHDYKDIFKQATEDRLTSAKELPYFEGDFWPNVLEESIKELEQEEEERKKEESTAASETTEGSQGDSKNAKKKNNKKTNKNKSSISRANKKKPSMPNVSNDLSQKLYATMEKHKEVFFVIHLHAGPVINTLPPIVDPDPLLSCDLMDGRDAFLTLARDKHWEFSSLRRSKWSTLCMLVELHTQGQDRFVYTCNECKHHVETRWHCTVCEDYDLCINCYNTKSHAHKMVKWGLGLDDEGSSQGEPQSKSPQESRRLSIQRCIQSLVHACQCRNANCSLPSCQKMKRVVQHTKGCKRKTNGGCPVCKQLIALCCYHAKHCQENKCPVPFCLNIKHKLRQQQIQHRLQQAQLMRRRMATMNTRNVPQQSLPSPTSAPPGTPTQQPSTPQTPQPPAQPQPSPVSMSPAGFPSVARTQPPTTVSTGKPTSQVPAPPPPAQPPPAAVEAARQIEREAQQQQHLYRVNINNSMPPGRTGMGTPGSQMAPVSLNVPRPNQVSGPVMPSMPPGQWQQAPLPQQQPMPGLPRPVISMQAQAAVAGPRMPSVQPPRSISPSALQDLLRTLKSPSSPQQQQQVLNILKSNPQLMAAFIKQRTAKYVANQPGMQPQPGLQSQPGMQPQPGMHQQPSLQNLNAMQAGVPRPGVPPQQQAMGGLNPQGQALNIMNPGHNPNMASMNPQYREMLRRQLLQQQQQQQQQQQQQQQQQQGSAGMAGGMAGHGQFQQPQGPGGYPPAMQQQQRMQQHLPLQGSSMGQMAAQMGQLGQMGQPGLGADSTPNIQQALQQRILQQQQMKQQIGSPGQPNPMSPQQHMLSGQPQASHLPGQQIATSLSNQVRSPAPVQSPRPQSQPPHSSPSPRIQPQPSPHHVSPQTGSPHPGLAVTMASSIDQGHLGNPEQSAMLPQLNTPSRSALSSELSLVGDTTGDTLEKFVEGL

[2] = molecular target: Histone acetyltransferase p300 (Homo sapiens) (UniProt Q09472); test: Binding affinity to EP300 (unknown origin) assessed as change in melting temperature at 1 mM by differential scanning fluorimetric method
Sequence of Histone acetyltransferase p300 (Homo sapiens) (Q09472 whole entry): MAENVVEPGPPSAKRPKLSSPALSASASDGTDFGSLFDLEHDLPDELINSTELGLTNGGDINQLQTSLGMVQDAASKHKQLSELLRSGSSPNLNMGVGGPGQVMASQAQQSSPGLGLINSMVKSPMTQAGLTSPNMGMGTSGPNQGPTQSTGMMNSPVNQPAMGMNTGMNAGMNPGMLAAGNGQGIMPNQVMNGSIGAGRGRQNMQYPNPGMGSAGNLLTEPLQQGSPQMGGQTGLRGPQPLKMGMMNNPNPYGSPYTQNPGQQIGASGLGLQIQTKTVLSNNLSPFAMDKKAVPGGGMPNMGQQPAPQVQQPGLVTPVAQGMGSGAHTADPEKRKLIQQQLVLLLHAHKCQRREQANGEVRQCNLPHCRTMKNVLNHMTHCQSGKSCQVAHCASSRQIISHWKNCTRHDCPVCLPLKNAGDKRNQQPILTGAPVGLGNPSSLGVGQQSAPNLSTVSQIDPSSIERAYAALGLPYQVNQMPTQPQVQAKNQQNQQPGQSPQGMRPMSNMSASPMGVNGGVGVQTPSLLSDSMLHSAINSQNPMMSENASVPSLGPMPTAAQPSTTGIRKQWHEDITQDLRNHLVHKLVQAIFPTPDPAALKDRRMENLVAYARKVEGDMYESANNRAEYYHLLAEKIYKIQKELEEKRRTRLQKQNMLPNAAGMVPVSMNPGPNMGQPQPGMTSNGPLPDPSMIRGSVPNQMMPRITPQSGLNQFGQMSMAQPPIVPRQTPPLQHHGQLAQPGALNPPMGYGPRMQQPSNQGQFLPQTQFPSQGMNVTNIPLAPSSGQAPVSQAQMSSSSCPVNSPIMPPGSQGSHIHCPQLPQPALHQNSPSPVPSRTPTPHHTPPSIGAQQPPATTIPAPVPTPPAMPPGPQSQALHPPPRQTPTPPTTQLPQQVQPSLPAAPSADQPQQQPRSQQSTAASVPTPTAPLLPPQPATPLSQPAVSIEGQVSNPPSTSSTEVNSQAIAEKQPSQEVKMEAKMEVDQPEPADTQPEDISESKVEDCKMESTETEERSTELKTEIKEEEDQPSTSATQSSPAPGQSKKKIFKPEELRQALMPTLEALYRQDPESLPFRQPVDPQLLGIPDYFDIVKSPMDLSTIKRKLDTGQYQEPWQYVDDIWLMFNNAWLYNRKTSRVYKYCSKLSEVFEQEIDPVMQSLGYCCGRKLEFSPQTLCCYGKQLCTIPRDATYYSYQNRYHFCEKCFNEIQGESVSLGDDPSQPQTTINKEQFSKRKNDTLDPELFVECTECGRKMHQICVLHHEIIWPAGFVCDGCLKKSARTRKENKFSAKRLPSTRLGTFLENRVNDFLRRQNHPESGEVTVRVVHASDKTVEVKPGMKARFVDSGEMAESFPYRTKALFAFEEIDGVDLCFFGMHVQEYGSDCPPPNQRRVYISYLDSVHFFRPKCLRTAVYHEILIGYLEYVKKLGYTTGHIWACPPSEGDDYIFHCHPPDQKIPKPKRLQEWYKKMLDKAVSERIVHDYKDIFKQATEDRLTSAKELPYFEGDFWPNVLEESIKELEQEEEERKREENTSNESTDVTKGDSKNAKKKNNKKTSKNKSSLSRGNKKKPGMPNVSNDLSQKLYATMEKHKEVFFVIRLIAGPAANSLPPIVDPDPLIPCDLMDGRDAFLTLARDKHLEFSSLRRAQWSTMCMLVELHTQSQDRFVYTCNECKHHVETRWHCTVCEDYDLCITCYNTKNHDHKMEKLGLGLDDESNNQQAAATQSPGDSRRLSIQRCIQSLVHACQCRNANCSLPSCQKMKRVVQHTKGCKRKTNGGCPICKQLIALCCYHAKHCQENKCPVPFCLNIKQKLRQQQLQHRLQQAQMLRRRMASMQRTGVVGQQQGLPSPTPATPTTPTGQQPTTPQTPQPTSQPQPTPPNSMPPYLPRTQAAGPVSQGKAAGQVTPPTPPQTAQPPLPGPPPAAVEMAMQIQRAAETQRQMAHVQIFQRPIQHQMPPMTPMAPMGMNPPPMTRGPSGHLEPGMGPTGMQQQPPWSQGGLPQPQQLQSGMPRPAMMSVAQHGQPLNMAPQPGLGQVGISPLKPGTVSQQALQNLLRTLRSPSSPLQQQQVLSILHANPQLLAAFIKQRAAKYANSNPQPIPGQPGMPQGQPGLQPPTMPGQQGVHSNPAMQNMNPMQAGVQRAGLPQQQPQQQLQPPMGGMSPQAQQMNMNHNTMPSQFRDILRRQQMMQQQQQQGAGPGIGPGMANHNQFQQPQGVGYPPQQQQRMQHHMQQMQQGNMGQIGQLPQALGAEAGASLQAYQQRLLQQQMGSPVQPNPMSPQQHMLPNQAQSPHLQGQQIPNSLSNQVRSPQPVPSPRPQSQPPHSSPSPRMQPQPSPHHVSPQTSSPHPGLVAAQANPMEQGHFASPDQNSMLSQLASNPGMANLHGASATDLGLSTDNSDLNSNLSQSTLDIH
Summary of the method: (§1)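 Differential scanning fluorimetry with bromodomain at 2 μM and ligand at 1 mM. The reported shift in melting temperature is the median of at least nine measurements for each ligand/bromodomain pair.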

CREB-binding protein [3] = molecular target: T1, CREB-binding protein; test: Inhibition of histone H4 tetraacetylated peptide binding to human CBP by Alphascreen assay
Summary of the method: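 AlphaScreen competition with a tetra-acetylated 21-mer histone H4 peptide as the competitor for the CBP bromodomain. IC50 was obtained by curve fitting of 10-point dose responses.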

CREB-binding protein [4] = molecular target: T1, CREB-binding protein; test: Binding affinity to CBP (unknown origin) assessed as change in melting temperature at 1 mM by differential scanning fluorimetric method
Summary of the method: as §1
Target sequence in this assay (Q92793 2-2442 limits assumed): as the sequence (Q92793 2-2442 limits assumed) above

CREB-binding protein [5] = molecular target: T1, CREB-binding protein; test: Binding affinity to partial length human DNA-tagged CBP (R1081 to G1197 residues) expressed in bacterial expression system by qPCR analysis
Summary of the method: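 Competition-binding assay using DNA-tagged CBP bromodomain against an undisclosed proprietary ligand, with quantitative PCR read-out. KD was obtained by curve fitting of 12-point dose responses run in duplicate.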

Row | SMILES | residual activity (CREB-binding protein [1]) [%] | also measured
1 | O=c1[nH]c(=O)n([C@H]2C[C@H](O)[C@H](CO)O2)cc1F | 98 | 
2 | CNC(=O)c1cc(Br)c[nH]1 | 0.1 | ΔTm [2]: 7 °C; IC50 (CREB-binding protein [3]): 40 µM; ΔTm (CREB-binding protein [4]): 7.3 °C; Kd (CREB-binding protein [5]): 4 µM
3 | COc1cc(C(C)=O)ccc1N | 37 | ΔTm [2]: 2.6 °C; ΔTm (CREB-binding protein [4]): 2.4 °C
4 | CC(=O)c1ccc(O)c2[nH]c(=O)ccc12 | 93 | 
5 | CCc1nnc2cccc(Cl)n12 | 85 | 
6 | COC(=O)c1ccc2[nH]c(=O)oc2c1 | 34 | ΔTm [2]: 1.4 °C; IC50 (CREB-binding protein [3]): 455 µM; ΔTm (CREB-binding protein [4]): 2.3 °C; Kd (CREB-binding protein [5]): 85 µM
7 | COC(=O)c1ccc(C(C)=O)cc1 | 92 | 
8 | Cc1nnc2ccc(N3CCOCC3)nn12 | 102 | 
9 | COc1ccc(-c2c[nH]nc2N)cc1OC | 48 | ΔTm [2]: -1.3 °C; ΔTm (CREB-binding protein [4]): -0.1 °C
10 | CNC(=O)c1ccc(C(F)(F)F)nc1 | 96 | 
11 | CC(=O)c1cn(C)c2ccccc12 | 31 | ΔTm [2]: 2.6 °C; ΔTm (CREB-binding protein [4]): 2.9 °C
12 | CS(=O)(=O)NCc1ccc2c(c1)OCO2 | 100 | 
13 | Cc1nnsc1Sc1ccccn1 | 92 | 
14 | CC(=O)c1ccc(CC#N)s1 | 56 | 
15 | CC(=O)Nc1ccc(SCC#N)cc1 | 74 | 
16 | O=C(O)[C@@H]1CS[C@H](c2ccc(F)cc2)N1 | 94 | 
17 | Cc1nc2ccc(NS(C)(=O)=O)cc2o1 | 92 | 
18 | Cn1ncc2c1CCCC2=O | 100 | 
19 | CCn1cnc2ccc(C(=O)OC)cc21 | 79 | 
20 | COC(=O)N1CCC(C(=O)O)CC1 | 56 | 
